Reference: ChEMBL document CHEMBL1240421, “Synthesis and evaluation of graveoline and graveolinine derivatives with potent anti-angiogenesis activities” (Eur J Med Chem, 2010)
Calls of active or inactive are those of the source. The rule behind the calls is not given here.

How the values were obtained:
[1] = test system: NCI-H460; assay: Cytotoxicity against human NCI-H460 cells after 48 hrs by MTT assay; assay type: functional, cell-based; settings: NCI-H460, 48 h
In short: (§1)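 Cells seeded at 5000 per well, exposed to a range of concentrations. MTT step, then 4 h further incubation. Formazan dissolved in DMSO, OD read at 490 nm. Triplicate wells; IC50 taken from curves of mean OD versus concentration.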

[2] = Cytotoxicity against human GLC82 cells after 48 hrs by MTT assay; assay type: functional, cell-based; settings: GLC82, 48 h; in short: as §1
[3] = test system: HUVEC; assay: Inhibition of HUVEC cell adhesion to collagen at 30 uM after 3 hrs
[4] = test system: HUVEC; assay: Inhibition of HUVEC cell adhesion to collagen at 15 uM; settings: Homo sapiens
[5] = test system: HUVEC; assay: Cytotoxicity against HUVEC cells after 48 hrs by MTT assay; assay type: cell-based; settings: Homo sapiens; in short: as §1
[6] = species: Gallus gallus; assay: Antiangiogenic activity in fertilized chicken eggs at 30 ug/10 uL after 48 hrs by CAM assay; assay type: functional; settings: Egg
In short: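 Test agent applied to the chick CAM at 30 µg/10 µL, 10 eggs per treatment; 0.9% NaCl as negative control, thalidomide as positive control. After 48 h, CAMs fixed in 4% paraformaldehyde, vessels counted in three random microscope fields around the filter disc.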

[7] = test system: HUVEC; assay: Inhibition of HUVEC cell adhesion to collagen at 30 uM after 1 hr; assay type: functional; settings: Homo sapiens
In short: (§2)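 Wells coated overnight at room temperature with rat tail tendon type I collagen in PBS, blocked with 0.2% BSA for 2 h at 37 °C. HUVEC resuspended in DMEM and added at 10⁴ cells/ml with compound, incubated 1 or 3 h at 37 °C. After washing, attached cells stained with 0.2% crystal violet and solubilized in 2% SDS; OD at 570 nm. Triplicate wells, three independent experiments.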

[8] = test system: HUVEC; assay: Inhibition of migration of HUVEC cellss at 15 to 30 uM; assay type: functional, Homo sapiens
In short: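 Scratch-wound assay: HUVEC plated at 20 000 cells per well, monolayer scraped with a rubber policeman, then incubated 24 h with or without compound. Two random pictures per wound; migration area measured. Triplicate measurements, at least three experiments.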

[9] = test system: HUVEC; assay: Inhibition of HUVEC cell adhesion to collagen at 15 uM after 3 hrs; assay type: functional; settings: Homo sapiens; in short: as §2
[10] = test system: HUVEC; assay: Inhibition of HUVEC cell adhesion to collagen at 15 uM after 1 hr; assay type: functional, cell-based; settings: Homo sapiens; in short: as §2

Cc1ccc(-c2cc(=O)c3ccccc3n2C)cc1
IC50 [1]: > 100 µM | IC50 [2]: > 100 µM | inhibition (INH) [3]: 8.1% | inhibition at 15 µM [4]: 30.3% | IC50 [5]: > 100 µM

COc1ccc(Nc2cc(-c3ccc(C)cc3)nc3ccccc23)cc1
IC50 [1]: 24.2 µM | Activity [6]: Active | IC50 [2]: 34.2 µM | inhibition (INH) [3]: 48.1% | inhibition at 15 µM [4]: 42.4% | IC50 [5]: 14.3 µM

COc1ccc(-c2cc(NCCO)c3ccccc3n2)cc1
IC50 [1]: 38.3 µM | IC50 [2]: 56.2 µM | inhibition (INH) [3]: 54.9% | inhibition at 15 µM [4]: 54.1% | IC50 [5]: 74.1 µM

CN(C)CCCNCc1ccc(-c2cc(=O)c3ccccc3n2C)cc1
IC50 [1]: > 100 µM | IC50 [2]: > 100 µM | inhibition (INH) [3]: 42% | inhibition at 15 µM [4]: 31.9% | IC50 [5]: 99.7 µM

Cc1ccc(-c2cc(NCCCN3CCOCC3)c3ccccc3n2)cc1
IC50 [1]: 11.5 µM | Activity [6]: Active | IC50 [2]: 49.5 µM | inhibition (INH) [3]: 49.2% | inhibition at 15 µM [4]: 47.2% | IC50 [5]: 45.2 µM

COc1cc(-c2ccc(CO)cc2)nc2ccccc12
IC50 [1]: > 100 µM | IC50 [2]: > 100 µM | inhibition (INH) [3]: 19.4% | inhibition at 15 µM [4]: 27.5% | IC50 [5]: > 100 µM

Cc1ccc(-c2cc(NCCN(C)C)c3ccccc3n2)cc1
IC50 [1]: 6.1 µM | Activity [6]: Active | IC50 [2]: 20.6 µM | inhibition (INH) [3]: 48.2% | inhibition at 15 µM [4]: 52.2% | IC50 [5]: 30.3 µM

Cc1ccc(-c2cc(Cl)c3ccccc3n2)cc1
IC50 [1]: > 100 µM | IC50 [2]: > 100 µM | inhibition (INH) [3]: 35.2% | inhibition at 15 µM [4]: 39% | IC50 [5]: > 100 µM

c1ccc2c(NCCCN3CCOCC3)cc(-c3ccc(CNCCCN4CCOCC4)cc3)nc2c1
IC50 [1]: 42.3 µM | IC50 [2]: 34.4 µM | inhibition at 30 µM [7]: 15.8% | inhibition (INH) [8]: 49.2% | inhibition at 15 µM [9]: 46.2% | IC50 [5]: 56.5 µM | IC50 [10]: > 100 µM

COc1cc(-c2ccc(COC(=O)c3cccs3)cc2)nc2ccccc12
IC50 [1]: > 100 µM | IC50 [2]: > 100 µM | inhibition (INH) [3]: 27.4% | inhibition at 15 µM [4]: 37.4% | IC50 [5]: > 100 µM

COc1cc(-c2ccc(C)cc2)nc2ccccc12
IC50 [1]: > 100 µM | IC50 [2]: > 100 µM | inhibition (INH) [3]: 20.3% | inhibition at 15 µM [4]: 35.4% | IC50 [5]: > 100 µM

Cc1ccc(-c2cc(NCCCO)c3ccccc3n2)cc1
IC50 [1]: 48.1 µM | Activity [6]: Active | IC50 [2]: 60.3 µM | inhibition (INH) [3]: 33.8% | inhibition at 15 µM [4]: 44.2% | IC50 [5]: 63.5 µM

COc1ccc(-c2cc(NCCCO)c3ccccc3n2)cc1
IC50 [1]: 24 µM | IC50 [2]: 40.9 µM | inhibition (INH) [3]: 56.4% | inhibition at 15 µM [4]: 45.3% | IC50 [5]: 47.6 µM

Cc1ccc(-c2cc(NCCO)c3ccccc3n2)cc1
IC50 [1]: 53.7 µM | Activity [6]: Active | IC50 [2]: 61.1 µM | inhibition (INH) [3]: 40% | inhibition at 15 µM [4]: 38.3% | IC50 [5]: 73.7 µM

COc1ccc(-c2cc(Cl)c3ccccc3n2)cc1
IC50 [1]: > 100 µM | IC50 [2]: > 100 µM | inhibition (INH) [3]: 48.2% | inhibition at 15 µM [4]: 52.6% | IC50 [5]: > 100 µM

Clc1cc(-c2ccc(CNCCCN3CCOCC3)cc2)nc2ccccc12
IC50 [1]: 21.1 µM | IC50 [2]: 30.6 µM | inhibition (INH) [3]: 72.3% | inhibition at 15 µM [4]: 67.8% | IC50 [5]: 22.4 µM
